Measurements reported in ChEMBL document CHEMBL1157054, “Design, synthesis and biological evaluation of indane-2-arylhydrazinylmethylene-1,3-diones and indol-2-aryldiazenylmethylene-3-ones as beta-amyloid aggregation inhibitors” (Eur J Med Chem, 2010).
pIC50: −log10 of the molar value. Active and inactive are the calls of the source. The rule behind the calls is not given here.

test: Inhibition of amyloid beta (1 to 40) aggregation assessed as inhibition of fibril formation by thioflavin T fluorescent dye assay
Outline: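 ThT fluorimetric assay on HFIP-pretreated Aβ1-40, 30 µM in PBS pH 7.4 containing 2% HFIP and 10% DMSO, incubated 2 h at 25 °C. Fluorescence read after mixing with 25 µM ThT (phosphate pH 6.0), ex 440/em 485 nm, blank-corrected vs inhibitor-free aggregation. IC50 from 5-7 concentrations tested in triplicate, three independent experiments.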

Row | SMILES | pIC50
1 | O=c1c(O)c(-c2ccc(O)c(O)c2)oc2cc(O)cc(O)c12 [QUERCETIN] | 6.10
2 | O=C1C(=CNNc2ccccc2Cl)C(=O)c2ccccc21 | 4.49
3 | O=C1C(=C/N=N/c2ccccc2Cl)Nc2ccc(Br)cc21 | 5.11
4 | O=C1C(=C/N=N/c2ccccc2Cl)Nc2ccccc21 | 4.89
5 | O=C1C(=C/N=N/c2ccccc2)Nc2ccc(Br)cc21 | 4.46
6 | O=C1C(=CNNc2cccc(Cl)c2)C(=O)c2ccccc21 | 4.74
7 | Cc1ccc(/N=N/C=C2Nc3ccccc3C2=O)cc1 | 5.44
8 | CC(C)c1ccc(/N=N/C=C2Nc3ccc(Br)cc3C2=O)cc1 | 4.64
9 | O=C1C(=C/N=N/c2cccc(Cl)c2)Nc2ccccc21 | 5.60
10 | O=C1C(=C/N=N/c2ccccc2)Nc2ccccc21 | 5.06
11 | CC(C)c1ccc(NNC=C2C(=O)c3ccccc3C2=O)cc1 | 4.74
12 | CC(C)c1ccc(/N=N/C=C2Nc3ccccc3C2=O)cc1 | 5.85
13 | O=C1C(=CNNc2ccc(Cl)cc2)C(=O)c2ccccc21 | 4.64
14 | Cc1ccc(/N=N/C=C2Nc3ccc(Br)cc3C2=O)cc1 | 4.29
15 | O=C1C(=C/N=N/c2cccc(Cl)c2)Nc2ccc(Br)cc21 | 5.36
16 | COc1ccc2[nH]cc(/C=N\Nc3ccc(Cl)cc3)c2c1 | 4.64

test: Inhibition of amyloid beta (1 to 40) aggregation assessed as inhibition of fibril formation at 100 uM by thioflavin T fluorescent dye assay
Outline: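 Aβ1-40 (HFIP-treated, lyophilized) at 30 µM in PBS (0.01 M, NaCl 0.1 M, pH 7.4) with 2% HFIP and 10% DMSO, test compound 100 µM; triplicate incubations, 2 h at 25 °C. Sample mixed with 25 µM ThT in 0.025 M phosphate pH 6.0; fluorescence ex 440/em 485 nm. Percent inhibition = 100 − [(Fi − Fb)/F0]×100, blank-corrected against free Aβ aggregation.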

Row | SMILES | inhibition [%]
17 | O=C1C(=CNNc2ccccc2)C(=O)c2ccccc21 | 49
18 | O=C1C(=C/N=N/c2ccc(Cl)c(Cl)c2)Nc2ccc(Br)cc21 | 23
19 | O=c1c(=NNc2ccc(Cl)cc2)c(=O)c2ccccc12 | 38
20 | Cc1ccc(NNC=C2C(=O)c3ccccc3C2=O)cc1 | 44
21 | O=C1CCC(=O)C1=CNNc1ccc(Cl)cc1 | 44
22 | O=C1C(=C/N=N/c2ccc(Cl)cc2)Nc2ccc(Br)cc21 | 20
23 | O=C1C(=C/N=N/c2ccc(Cl)cc2)Nc2ccccc21 | 33

test: Inhibition of amyloid beta (1 to 40) aggregation assessed as inhibition of protofibril formation after 3 days
Outline: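 Aβ1-40 (30 µM) with compound at 50 µM in 0.217 M phosphate buffer pH 8.0, 10% ethanol, incubated at 37 °C up to 7 days; aliquots taken at time points, applied to carbon-coated grids, negatively stained with 2% uranyl acetate, imaged by TEM at 60 kV, 60,000-fold magnification; qualitative fibril/protofibril assessment.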

Row | SMILES | inhibition
24 | CC(C)c1ccc(/N=N/C=C2Nc3ccccc3C2=O)cc1 | Active
